Data: ChEMBL document CHEMBL1221310, “Discovery of potent HIV integrase inhibitors active against raltegravir resistant viruses” (Bioorg Med Chem Lett, 2010)

Tests used:
[1] = Inhibition of HIV integrase after 2 hrs by combined strand transfer assay; set-up: species or system Human immunodeficiency virus
In short: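 Integrase (400 ng) was incubated 2 h at 37 °C with 30 nM pre-processed U5 LTR duplex substrate, one strand DIG-tagged and the other biotin-tagged. 3′-processing/strand-transfer products were captured on streptavidin plates and detected with anti-DIG-alkaline phosphatase and p-nitrophenyl phosphate.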

[2] = tested on: Human immunodeficiency virus; experiment: Antiviral activity against wild type HIV assessed as inhibition of p24 antigen production after 48 hrs by cell based luciferase reporter gene assay; format: functional, organism-based; conditions: Human immunodeficiency virus 1, 48 h
[3] = tested on: Human immunodeficiency virus; experiment: Antiviral activity against raltegravir-resistant HIV expressing integrase Q148H/G140S mutant infected in HEK293T cells after 48 hrs by luciferase reporter gene assay; format: functional, organism-based; conditions: Human immunodeficiency virus 1, HEK-293T
In short: (§1)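 VSV-G-pseudotyped, env-deleted HIV-1 carrying luciferase in nef, made by cotransfecting 293T cells; integrase resistance mutations introduced by site-directed mutagenesis. 293T cells seeded 16 h before compound, preincubated with compound 4 h at 37 °C, then infected with virus giving about 10,000 luciferase light units without compound. Luciferase read 48 h post-infection.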

[4] = tested on: Human immunodeficiency virus; experiment: Antiviral activity against raltegravir-resistant HIV expressing integrase N155H/E92Q mutant infected in HEK293T cells after 48 hrs by luciferase reporter gene assay; format: functional, organism-based, HEK-293T; in short: as §1
[5] = tested on: Human immunodeficiency virus; experiment: Antiviral activity against wild type HIV assessed as inhibition of p24 antigen production after 48 hrs by cell based luciferase reporter gene assay in presence of 10% normal human serum; format: functional, organism-based; conditions: Human immunodeficiency virus 1, 48 h
[6] = tested on: Human immunodeficiency virus; experiment: Antiviral activity against wild type HIV assessed as inhibition of p24 antigen production after 48 hrs by cell based luciferase reporter gene assay in presence of 50% normal human serum; format: functional, organism-based; conditions: Human immunodeficiency virus 1, 48 h
[7] = tested on: Human immunodeficiency virus; experiment: Antiviral activity against raltegravir-resistant HIV expressing integrase Q148H/G140S mutant infected in HEK293T cells after 48 hrs by luciferase reporter gene assay in presence of 10% FBS; format: functional, organism-based; conditions: Human immunodeficiency virus 1, HEK-293T; in short: as §1
[8] = tested on: Human immunodeficiency virus; experiment: Antiviral activity against raltegravir-resistant HIV expressing integrase N155H/E92Q mutant infected in HEK293T cells after 48 hrs by luciferase reporter gene assay in presence of 10% FBS; format: functional, organism-based; conditions: Human immunodeficiency virus 1, HEK-293T; in short: as §1
[9] = Half life in microsomes; format: ADME, Microsome
[10] = Human immunodeficiency virus 1, HEK-293T, 48 h, read-out: EC50

CC(NC1CC1)c1cc(N2CCN(C)C2=O)c2nc(-c3ncc(Cc4ccc(F)cc4)s3)c(O)c(=O)n2c1 (stereo not drawn)
IC50 [1]: Not Active
EC50 [2]: 11.5 nM
EC50 [3]: 268 nM
EC50 ([4]; hek-293t): Not Active

O=C1OCCN1c1cc(N2CCOCC2)cn2c(=O)c(O)c(-c3ncc(Cc4ccc(F)cc4)s3)nc12
IC50 ([1]; read-out: IC50): 26 nM
EC50 [2]: 7.1 nM
EC50 [3]: 108 nM
EC50 [4, 10]: 25 nM

O=C1CNCCN1c1cc(N2CCOCC2)cn2c(=O)c(O)c(-c3ncc(Cc4ccc(F)cc4)s3)nc12
EC50 [5]: 4 nM
EC50 [6]: 6.1 nM
EC50 [7]: 34.5 nM
EC50 [8]: 6.7 nM
half-life [9]: 52 min

O=c1c(O)c(-c2ncc(Cc3ccc(F)cc3)s2)nc2ccc(N3CCOCC3)cn12
IC50 ([1]; read-out: IC50): 20 nM
EC50 [2]: 32 nM
EC50 [3]: 3000 nM
EC50 [4, 10]: 74.5 nM

COc1cc(N2CCOCC2)cn2c(=O)c(O)c(-c3ncc(Cc4ccc(F)cc4)s3)nc12
IC50 [1]: Not Active
EC50 [2]: 100 nM
EC50 [3]: 5900 nM
EC50 ([4]; hek-293t): Not Active

CC(C)N1CCN(c2cc(N3CCOCC3)cn3c(=O)c(O)c(-c4ncc(Cc5ccc(F)cc5)s4)nc23)C1=O
IC50 ([1]; read-out: IC50): 19 nM
EC50 [2]: 7.5 nM
EC50 [3]: 18 nM
EC50 [4, 10]: 9.7 nM

CN1CCN(c2cc(N3CCCOC3=O)c3nc(-c4ncc(Cc5ccc(F)cc5)s4)c(O)c(=O)n3c2)CC1
EC50 [5]: 3.5 nM
EC50 [6]: 6.6 nM
EC50 [7]: 29.5 nM
EC50 [8]: 4.9 nM
half-life [9]: 67.8 min

CN1CCN(c2cc(N3CCNCC3=O)cn3c(=O)c(O)c(-c4ncc(Cc5ccc(F)cc5)s4)nc23)C1=O
IC50 [1]: Not Active
EC50 [2]: 27 nM
EC50 [3]: 1100 nM
EC50 ([4]; hek-293t): Not Active

CC(C)N(C)C(=O)N(C)c1cc(N2CCOCC2)cn2c(=O)c(O)c(-c3ncc(Cc4ccc(F)cc4)s3)nc12
IC50 [1]: Not Active
EC50 [2]: 16.5 nM
EC50 [3]: 120 nM
EC50 ([4]; hek-293t): Not Active

CC(C)N(C)C(=O)Nc1cc(N2CCOCC2)cn2c(=O)c(O)c(-c3ncc(Cc4ccc(F)cc4)s3)nc12
IC50 [1]: Not Active
EC50 [2]: 22 nM
EC50 [3]: > 10000 nM
EC50 ([4]; hek-293t): Not Active

CN1CCN(c2cc(CN3CCOCC3)cn3c(=O)c(O)c(-c4ncc(Cc5ccc(F)cc5)s4)nc23)C1=O
IC50 ([1]; read-out: IC50): 25 nM
EC50 [2]: 3.5 nM
EC50 [3]: 243 nM
EC50 [4, 10]: 14.5 nM

CN1CCCN(c2cc(N3CCOCC3)cn3c(=O)c(O)c(-c4ncc(Cc5ccc(F)cc5)s4)nc23)C1=O
IC50 [1]: Not Active
EC50 [2]: 11.5 nM
EC50 [3]: 34 nM
EC50 [4, 10]: 21.5 nM

O=C1OCCCN1c1cc(N2CCOCC2)cn2c(=O)c(O)c(-c3ncc(Cc4ccc(F)cc4)s3)nc12
IC50 [1]: Not Active
EC50 [2]: 4.3 nM
EC50 [3]: 16.5 nM
EC50 [4, 10]: 10.5 nM

CC(C)N1CCN(c2cc(N3CCN(C)C3=O)c3nc(-c4ncc(Cc5ccc(F)cc5)s4)c(O)c(=O)n3c2)CC1
IC50 ([1]; read-out: IC50): 19 nM
EC50 [2]: 6.8 nM
EC50 [3]: 21 nM
EC50 [4, 10]: 8.9 nM

CN1CCN(c2cc(N3CCOCC3)cn3c(=O)c(O)c(-c4ncc(Cc5ccc(F)cc5)s4)nc23)C1=O
IC50 ([1]; read-out: IC50): 47 nM
EC50 [2]: 24 nM
EC50 [3]: 71 nM
EC50 [4, 10]: 10 nM

O=c1c(O)c(-c2ncc(Cc3ccc(F)cc3)s2)nc2c(N3CCCS3(=O)=O)cc(N3CCOCC3)cn12
IC50 ([1]; read-out: IC50): 48 nM
EC50 [2]: 6.4 nM
EC50 [3]: 280 nM
EC50 [4, 10]: 49.5 nM

CC(c1cc(N2CCOCC2)cn2c(=O)c(O)c(-c3ncc(Cc4ccc(F)cc4)s3)nc12)N1CCCCC1 (stereo not drawn)
IC50 [1]: Not Active
EC50 [2]: 110 nM
EC50 [3]: 5500 nM
EC50 ([4]; hek-293t): Not Active

CN1CCN(c2cc(N(C)C)cn3c(=O)c(O)c(-c4ncc(Cc5ccc(F)cc5)s4)nc23)C1=O
IC50 ([1]; read-out: IC50): 90 nM
EC50 [2]: 19.5 nM
EC50 [3]: 92.5 nM
EC50 [4, 10]: 32.5 nM

CN1CCN(c2cc(N3CCOCC3)cn3c(=O)c(O)c(-c4ncc(Cc5ccc(F)cc5)s4)nc23)S1(=O)=O
IC50 ([1]; read-out: IC50): 38 nM
EC50 [2]: 8.5 nM
EC50 [3]: 112 nM
EC50 [4, 10]: 18.5 nM

O=C1CCCN1c1cc(N2CCOCC2)cn2c(=O)c(O)c(-c3ncc(Cc4ccc(F)cc4)s3)nc12
IC50 [1]: Not Active
EC50 [2]: 21 nM
EC50 [3]: 335 nM
EC50 ([4]; hek-293t): Not Active

O=C(c1cc(N2CCOCC2)cn2c(=O)c(O)c(-c3ncc(Cc4ccc(F)cc4)s3)nc12)N1CCCC1
IC50 ([1]; read-out: IC50): 70 nM
EC50 [2]: 81 nM
EC50 [3]: 1180 nM
EC50 [4, 10]: 200 nM

CC(O)c1cc(N2CCOCC2)cn2c(=O)c(O)c(-c3ncc(Cc4ccc(F)cc4)s3)nc12 (stereo not drawn)
IC50 [1]: Not Active
EC50 [2]: 10.5 nM
EC50 [3]: 800 nM
EC50 ([4]; hek-293t): Not Active

CC(=O)c1cc(N2CCOCC2)cn2c(=O)c(O)c(-c3ncc(Cc4ccc(F)cc4)s3)nc12
IC50 ([1]; read-out: IC50): 15 nM
EC50 [2]: 9.5 nM
EC50 [3]: 885 nM
EC50 ([4]; hek-293t): Not Active

O=c1c(O)c(-c2ncc(Cc3ccc(F)cc3)s2)nc2c(Br)cc(N3CCOCC3)cn12
IC50 ([1]; read-out: IC50): 42 nM
EC50 [2]: 14 nM
EC50 [3]: 2500 nM
EC50 [4, 10]: 19 nM

CC1CN(C)CCN1c1cc(N2CCCOC2=O)c2nc(-c3ncc(Cc4ccc(F)cc4)s3)c(O)c(=O)n2c1 (stereo not drawn)
EC50 [5]: 4.2 nM
EC50 [6]: 5.5 nM
EC50 [7]: 40.5 nM
EC50 [8]: 5.2 nM
half-life [9]: 18 min
